Source: PubChem (Johns Hopkins Ion Channel Center)
TRPC4 potent – allosterically enhances the mouse TRPC4 cation channel; 310,000 compounds, 0.42% hits; B-score at 10 µM; Q9QUQ5; HEK293 TRPC4beta/mu-opioid, DAMGO EC20, Fluo-4 Ca2+ flux; hits give high values;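 active = B-score of calcium response area above 5 SD of library B-scores, with initial fluorescence ratio within 5 SD of library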
Target sequence (Q9QUQ5 whole entry, looked up): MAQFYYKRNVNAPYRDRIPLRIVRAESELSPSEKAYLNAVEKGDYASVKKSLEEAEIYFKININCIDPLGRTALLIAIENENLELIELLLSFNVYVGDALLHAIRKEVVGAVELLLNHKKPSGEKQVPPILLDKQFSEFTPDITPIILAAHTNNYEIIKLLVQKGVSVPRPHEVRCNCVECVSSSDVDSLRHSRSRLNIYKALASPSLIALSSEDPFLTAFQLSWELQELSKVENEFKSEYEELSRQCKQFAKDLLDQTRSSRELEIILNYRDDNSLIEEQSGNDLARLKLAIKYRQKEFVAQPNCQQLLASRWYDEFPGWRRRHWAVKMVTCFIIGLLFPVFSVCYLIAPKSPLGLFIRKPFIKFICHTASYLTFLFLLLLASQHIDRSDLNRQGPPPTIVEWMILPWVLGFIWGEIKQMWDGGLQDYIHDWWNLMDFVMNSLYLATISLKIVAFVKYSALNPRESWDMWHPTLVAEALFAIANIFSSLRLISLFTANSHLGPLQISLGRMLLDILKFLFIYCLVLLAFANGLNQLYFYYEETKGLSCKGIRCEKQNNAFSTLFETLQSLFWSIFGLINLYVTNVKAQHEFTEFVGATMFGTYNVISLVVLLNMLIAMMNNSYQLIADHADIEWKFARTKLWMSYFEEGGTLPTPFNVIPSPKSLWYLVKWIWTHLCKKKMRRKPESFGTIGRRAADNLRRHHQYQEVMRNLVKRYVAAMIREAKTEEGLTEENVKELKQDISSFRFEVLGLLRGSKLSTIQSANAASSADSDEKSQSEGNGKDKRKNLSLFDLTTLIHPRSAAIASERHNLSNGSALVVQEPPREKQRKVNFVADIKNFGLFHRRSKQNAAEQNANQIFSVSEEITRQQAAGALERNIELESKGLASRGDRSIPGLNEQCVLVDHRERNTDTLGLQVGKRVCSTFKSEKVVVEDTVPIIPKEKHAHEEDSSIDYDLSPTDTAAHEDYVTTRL
TRPC4 block – blocks the mouse TRPC4 cation channel | 300,000 compounds, 0.39% hits | B-score at 10 µM | HEK293 TRPC4beta/mu-opioid, DAMGO-evoked Fluo4 calcium flux; hits give low values;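 active = B-score over 3 SD under the library average, no early fluorescence shift, positive overall ratio signal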
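Test system – stable TRPC4beta/mu-opioid receptor HEK293 cells · Probe or stimulus – DAMGO, a submaximal dose followed by a maximal one · Dosing – one concentration per compound · Signal – Fluo4 calcium fluorescence by kinetic imaging, 5 s 1 Hz baseline · Evaluation – per-well B score of integrated baseline-normalized Fluo4 ratio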
TRPC6 inhibitor – inhibitors of mouse TRPC6 channel; 310,000 compounds, 1.1% hits; Q61143; B-score at 10 µM; HEK293-TRPC6, membrane potential dye, ACh-evoked depolarization; hits give low values;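 active = B-score under library mean minus 3 SD, initial fluorescence not abnormally high, positive integrated signal ratio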;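 also: B-score derived from integrated fluorescence ratio over the kinetic read; more negative B-score means stronger inhibition of depolarization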
TRPC6 act – mouse TRPC6 channel activation; Q61143; HEK293-TRPC6 membrane potential dye fluorescence; hits give high values; B-score at 10 µM; 310,000 compounds, 0.13% hits; AID 2550;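 active = B-score of the integrated fluorescence ratio above library mean plus 3 SD, and starting fluorescence ratio within library mean plus 5 SD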;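 also: higher score means more depolarization so channel activation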
TRPC4 act – TRPC4 (mouse) channel activation; B-score at 10 µM; AID 2237; HEK293 TRPC4beta/mu-opioid, Fluo4 calcium fluorescence; hits give high values; 310,000 compounds, 0.49% hits;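 active = B-score above 5 SD of library B-scores, and initial fluorescence ratio not above library mean plus 5 SD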;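 also: positive B-score marks a calcium rise read as TRPC4 activation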
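Assay system: HEK293 stable line with TRPC4beta plus mu-opioid receptor. Times: dye 45 min RT, read 110 s. Measured by: kinetic Fluo4 calcium fluorescence. Measure: B score of integrated ratio. Controls: assay buffer as low control, maximal DAMGO as high control.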
TRPC4 sel inh 2 – second selectivity test of TRPC6 inhibitors: effect on mouse TRPC4 | HEK293 TRPC4/MOR, membrane potential dye fluorescence; channel activated by saturating DAMGO dose | shares compounds with TRPC6 inhibitor | inhibition, % at 10 µM | 920 compounds, 42% hits;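 active = compounds whose fluorescence signal differed from control wells by over 3 SD, either direction, in both duplicate plates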
TRPC4 spec – tests whether TRPC6 inhibitors also affect mouse TRPC4; AID 2777; activity change, negative = inhibition, % at 10 µM; 920 compounds, 61% hits; HEK293 TRPC4/mu-opioid, membrane potential fluorescence; shares compounds with TRPC6 inhibitor;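 active = rise or fall in signal beyond 3 SD of buffer-only wells in both replicate plates, either sign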;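 also: integrated kinetic ratio of fluorescence range over baseline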
HEK293 MPD ctr 2-1 – parental HEK293 nonspecific activity of TRPC6 inhibitors, second screen. signal change vs control, % at 10 µM. shares compounds with TRPC6 inhibitor. AID 2779. 920 compounds, 31% hits. parental HEK293 membrane potential dye fluorescence; maximal acetylcholine challenge after compound addition;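 active = membrane potential signal moving either way by over 3 SD of the maximum-effect control, in both duplicate plates, meaning non-specific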
HEK293 MPD ctr-1 – parental HEK293 nonspecific activity of TRPC6 inhibitors; shares compounds with TRPC6 inhibitor; membrane potential signal change, % at 10 µM; 920 compounds, 60% hits; parental HEK293 membrane potential dye fluorescence;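 active = membrane potential signal shifting up or down by more than 3 SD of buffer-only wells, on both duplicate plates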
HEK293 MPD ctr-2 – counter-screen for TRPC6 modulators: effect in parental HEK293 cells | membrane potential signal change, % at 10 µM | shares compounds with TRPC6 inhibitor | membrane potential dye fluorescence | 2,400 compounds, 51% hits | AID 488924;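 active = membrane potential signal moves up or down beyond 5 SD from buffer-only wells, on both duplicate plates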
HEK293 MPD ctr 2-2 – second check of TRPC6 modulator effects in parental HEK293 cells; inhibition, % at 10 µM; 2,400 compounds, 14% hits; shares compounds with TRPC6 inhibitor; AID 488926; membrane potential dye fluorescence; after compound, maximal acetylcholine stimulation;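 active = membrane potential signal drops by more than 5 SD from the mean control signal, in both duplicate plates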
TRPC4 ctr mod – selectivity of TRPC6 modulators against mouse TRPC4 | shares compounds with TRPC6 inhibitor | HEK293 TRPC4/mu-opioid, membrane potential fluorescence | percent change from control (negative = decrease, positive = increase), % at 10 µM | 2,400 compounds, 69% hits;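 active = membrane potential signal moved up or down beyond 5 SD of buffer control wells, in both duplicate plates, actives on both sides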
TRPC4/MOR inh 2 – second selectivity test of TRPC6 modulators against mouse TRPC4. shares compounds with TRPC6 inhibitor. HEK293 TRPC4/mu-opioid, membrane potential dye fluorescence; stimulated with maximal-effect DAMGO. inhibition, % at 10 µM. 2,400 compounds, 55% hits. AID 488928;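 active = drop in membrane potential signal beyond 5 SD of the control wells in both duplicate plates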;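 also: TRPC4 counter screen for TRPC6 hits run under conditions tuned for TRPC6 not TRPC4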
TRPC6 block conf – confirmation of mouse TRPC6 inhibitors | shares compounds with TRPC6 inhibitor | HEK293-TRPC6, membrane potential dye, ACh-evoked depolarization | inhibition, % at 10 µM | 3,300 compounds, 43% hits | AID 488960;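 active = fluorescence ratio falls more than 5 SD below the full-stimulation control mean, in both duplicate runs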;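 also: integrated fluorescence ratio of peak minus minimum over baseline after agonist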
TRPC6 act conf – mouse TRPC6 activator confirmation; activation, % at 10 µM; 2,800 compounds, 11% hits; AID 488961; shares compounds with TRPC6 inhibitor; HEK293-TRPC6 membrane potential dye fluorescence, FDSS;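 active = ratio signal rise beyond 5 SD above unstimulated control wells' mean, seen in both duplicate runs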
Each line names hits and unclear results; the compound was inactive in the other large screens (follow-up assays come after a bar, where shown). Compounds with a hit are over-represented: about 2.3% of the library has one in this group of screens.

CCn1c(NCc2ccc(N(C)C)cc2)nc2ccccc21	TRPC6 inhibitor -5.3 | HEK293 MPD ctr-2 inactive | HEK293 MPD ctr 2-2 inactive | TRPC4 ctr mod -14% | TRPC4/MOR inh 2 46% | TRPC6 block conf inactive | TRPC6 act conf inactive
COc1ccccc1N1CCN(C(=O)c2cc(-c3ccccc3)on2)CC1	none
COCCCNC(=O)c1cc2c(=O)n3cccc(C)c3nc2n(C(C)C)c1=N	TRPC6 inhibitor -5.05 | HEK293 MPD ctr-2 inactive | HEK293 MPD ctr 2-2 67.0% | TRPC4 ctr mod inactive | TRPC4/MOR inh 2 30.5% | TRPC6 block conf 45.0% | TRPC6 act conf inactive
O=C(COC(=O)CNC(=O)c1cccs1)Nc1ccc(C(F)(F)F)cc1[N+](=O)[O-]	none
Cc1cc(N2CCOCC2)nc2ccc(NC(=O)CCC(=O)N3CCN(c4ccccc4F)CC3)cc12	TRPC6 inhibitor -6.6 | HEK293 MPD ctr-2 -67% | HEK293 MPD ctr 2-2 inactive | TRPC4 ctr mod -16% | TRPC4/MOR inh 2 inactive | TRPC6 block conf inactive | TRPC6 act conf inactive
CC[N+](C)(C)CCN(Cc1ccc(Cl)cc1)c1ccccn1	TRPC6 inhibitor -6.4 | HEK293 MPD ctr-2 inactive | HEK293 MPD ctr 2-2 inactive | TRPC4 ctr mod inactive | TRPC4/MOR inh 2 inactive | TRPC6 block conf inactive | TRPC6 act conf inactive
CC(=O)Nc1ccc(N/C(N)=N/c2nc(C)cc(C)n2)cc1	none
COc1ccc(CCNC(=O)CSc2nnc(Cc3cccn3C)n2C)cc1OC	none
CN1CCN(C(=O)c2cccc(COc3cc(Cl)ccc3Cl)c2)CC1	none
COc1ccc(CCNCC(O)COc2cccc(Br)c2)cc1 (stereo not given)	TRPC6 inhibitor -5.46 | HEK293 MPD ctr-2 186.0% | HEK293 MPD ctr 2-2 inactive | TRPC4 ctr mod 29.5% | TRPC4/MOR inh 2 49.5% | TRPC6 block conf inactive
CN1CCN(/N=C/c2nc(-c3ccccc3)n3ccccc23)CC1	none
CCN(CC)CCCN(C(=O)c1ccc(F)cc1)c1nc(-c2ccc(OC)cc2)cs1	TRPC6 inhibitor -6.7 | TRPC4 sel inh 2 33% | TRPC4 spec inactive | HEK293 MPD ctr 2-1 inactive | HEK293 MPD ctr-1 inactive | TRPC6 block conf 73% | TRPC6 act conf inactive
CN(C)CCCOC(=O)c1sc2ccccc2c1Cl	none
O=C(Nc1cccc(C(=O)O)c1)/C(=C/c1ccc([N+](=O)[O-])cc1)NC(=O)c1ccccc1	none
